Assay results as given in paper PMC9826439 (Chemistry (Weinheim an Der Bergstrasse, Germany), 2022).

Key:
[1] = molecular target: human cathepsin L (Homo sapiens, UniProt P07711); assay: Cathepsin L inhibition assay; type: biochemical; conditions: ratio of k inac/K i values
Outline: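 Commercial human cathepsin; inactivation progress curves recorded for 60 min at five test-compound concentrations, in duplicate. pNA substrates were read at 405 nm (cuvette) and AMC substrates at λex 360/λem 460 nm. kobs came from a non-linear progress-curve fit, and kinac/Ki from a kobs vs [I] fit corrected by [S]/Km. Remaining activity was taken at 5 μM. SR is the ratio of rhodesain to cathepsin kinac/Ki.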

[2] = molecular target: rhodesain-like proteases (TbCatLs) in T. b. brucei cell lysate (Trypanosoma brucei brucei, UniProt P14658); assay: Competition profiling assay with ABP 7, T. b. brucei cell lysate; type: biochemical; conditions: T. b. brucei cell lysate 80 μg protein; inhibitor 0.016–10 μM, then ABP 7 5 μM
rhodesain-like proteases (TbCatLs) in T. b. brucei cell lysate, sequence (P14658 126-450): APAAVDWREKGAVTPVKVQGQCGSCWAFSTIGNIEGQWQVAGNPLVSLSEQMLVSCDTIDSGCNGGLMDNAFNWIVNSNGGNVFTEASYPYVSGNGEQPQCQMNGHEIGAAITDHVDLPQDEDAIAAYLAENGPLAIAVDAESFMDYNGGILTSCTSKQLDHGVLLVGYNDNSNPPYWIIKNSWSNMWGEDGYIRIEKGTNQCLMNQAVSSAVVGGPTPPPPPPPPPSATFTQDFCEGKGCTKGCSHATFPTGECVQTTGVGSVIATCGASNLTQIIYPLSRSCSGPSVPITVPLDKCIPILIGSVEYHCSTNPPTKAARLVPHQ

[3] = molecular target: rhodesain (Trypanosoma brucei rhodesiense, UniProt Q95PM0); conditions: E-64 15 µM preincubated 37 °C 15 min, then ABP 7 15 µM
rhodesain, sequence (Q95PM0 126-340 limits assumed): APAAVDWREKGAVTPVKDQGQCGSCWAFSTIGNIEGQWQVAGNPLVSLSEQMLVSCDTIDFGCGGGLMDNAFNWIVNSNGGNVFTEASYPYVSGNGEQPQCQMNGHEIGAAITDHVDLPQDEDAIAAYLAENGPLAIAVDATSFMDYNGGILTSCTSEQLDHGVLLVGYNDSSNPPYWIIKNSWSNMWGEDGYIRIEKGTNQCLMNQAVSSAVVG

human cathepsin L, sequence (P07711 114-333): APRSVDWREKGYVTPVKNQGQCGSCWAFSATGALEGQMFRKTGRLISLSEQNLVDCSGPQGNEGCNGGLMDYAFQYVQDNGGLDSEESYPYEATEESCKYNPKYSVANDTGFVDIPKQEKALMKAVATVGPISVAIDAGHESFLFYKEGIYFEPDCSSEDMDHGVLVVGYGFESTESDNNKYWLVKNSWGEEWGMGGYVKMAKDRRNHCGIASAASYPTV

Compound | selectivity ratio (SR rhodesain/cathepsin L) [1] | concentration at which significantly lowered ABP 7 labeling signal was observed [2] | generation of the fluorescent rhodesain-7 adduct [3]
Cc1ccc(C[C@H](NC(=O)OC(C)(C)C)C(=O)NC/C=C/S(=O)(=O)c2ccccc2)cc1 [Compound 2, (S,E)‐tert‐Butyl 1‐oxo‐1‐(3‐(phenylsulfonyl)allylamino)‐3‐p‐tolylpropan‐2‐ylcarbamate] | 23.8 | 80 nM | –
CC(C)C[C@H](NC(=O)[C@H]1O[C@@H]1C(=O)O)C(=O)NCCCCN=C(N)N [E‐64] | – | – | completely abolished
